Test results: paper PMC12510370 (Chemical Science, 2025)
Where two headings read alike, the source gives them in different places.

Key:
Assay type in all cases: cell-based
HeLa cells [1] = experiment: MTT
Summary of the method: (§1)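 MTT assay on A549, HeLa and MRC9 cells, with cells kept in the dark or irradiated at 450 nm (15.5 mW cm−2, 15 min). […] IC50 values were derived for dark and light conditions. For A549 and HeLa, PI = IC50,dark/IC50,light.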

A549 cells = experiment: MTT
Summary of the method: as §1

normal MRC9 cells = experiment: MTT
Summary of the method: as §1

HeLa cells [2] = experiment: Mitochondrial membrane potential with JC-1; conditions: 50 μM, 15 min, positive control
Summary of the method: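 HeLa cells were untreated, given CCCP (50 μM, 15 min) as positive control, or treated with the test compound (4.5 nM, 24 h). Treated cells were then kept in the dark for 24 h or irradiated (450 nm, 15.5 mW cm−2, 15 min) and incubated 24 h more. Staining used JC-1 (2 μg mL−1, 20 min; λex 488 nm; monomer emission 510–530 nm, J-aggregate emission 590–610 nm).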

Row | Compound | IC50 (HeLa cells [1]; read-out: IC50,dark, in the dark) [µM] | IC50 (HeLa cells [1]; read-out: IC50,light, irradiation at 450 nm (15.5 mW cm^−2, 15 min)) [µM] | IC50 (A549 cells; read-out: IC50,dark, A549, in the dark) [µM] | IC50 (A549 cells; read-out: IC50,light, A549, irradiation at 450 nm (15.5 mW cm^−2, 15 min)) [µM] | IC50 (normal MRC9 cells; read-out: IC50,dark, MRC9, in the dark) [µM] | IC50 (normal MRC9 cells; read-out: IC50,light, MRC9, irradiation at 450 nm (15.5 mW cm^−2, 15 min)) [µM] | mitochondrial membrane potential (JC-1) (HeLa cells [2])
1 | 1-phenyl-5-thioxo-5,6-dihydro-[1,2,4]triazolo[1,5-c]quinazolin-1-ium-2-thiolate [p-Httqt] | > 100 | > 100 | > 100 | > 100 | > 100 | > 100 | 
2 | N#CC(C#N)=NNc1cccc(Cl)c1 [CCCP, carbonyl cyanide m-chlorophenyl hydrazone] |  |  |  |  |  |  | reduced the intensity of the red channel
